Residual activity and inhibition data for 3 compounds are collected here from ChEMBL document CHEMBL5705888, “Substrate specificity and inhibitors of LRRK2, a protein kinase mutated in Parkinson's disease” (Biochem J, 2009).

Experiment [1] concerns the target Mitogen-activated protein kinase 9 (Homo sapiens) (UniProt P45984). Description: Inhibition of JNK2 (unknown origin) at 10 uM incubated for 30 mins in presence of [gamma-33P]ATP by multidrop micro reagent based assay relative to control; values are per cent of control.
Experiment [2] addresses RAC-beta serine/threonine-protein kinase (Homo sapiens) (UniProt P31751). Put plainly: Inhibition of PKBbeta (unknown origin) at 10 uM incubated for 30 mins in presence of [gamma-33P]ATP by multidrop micro reagent based assay relative to control; values are per cent of control.
The target in experiment [3] is T1, Dual specificity tyrosine-phosphorylation-regulated kinase 3 (Homo sapiens) (UniProt O43781).
T1 sequence (whole entry): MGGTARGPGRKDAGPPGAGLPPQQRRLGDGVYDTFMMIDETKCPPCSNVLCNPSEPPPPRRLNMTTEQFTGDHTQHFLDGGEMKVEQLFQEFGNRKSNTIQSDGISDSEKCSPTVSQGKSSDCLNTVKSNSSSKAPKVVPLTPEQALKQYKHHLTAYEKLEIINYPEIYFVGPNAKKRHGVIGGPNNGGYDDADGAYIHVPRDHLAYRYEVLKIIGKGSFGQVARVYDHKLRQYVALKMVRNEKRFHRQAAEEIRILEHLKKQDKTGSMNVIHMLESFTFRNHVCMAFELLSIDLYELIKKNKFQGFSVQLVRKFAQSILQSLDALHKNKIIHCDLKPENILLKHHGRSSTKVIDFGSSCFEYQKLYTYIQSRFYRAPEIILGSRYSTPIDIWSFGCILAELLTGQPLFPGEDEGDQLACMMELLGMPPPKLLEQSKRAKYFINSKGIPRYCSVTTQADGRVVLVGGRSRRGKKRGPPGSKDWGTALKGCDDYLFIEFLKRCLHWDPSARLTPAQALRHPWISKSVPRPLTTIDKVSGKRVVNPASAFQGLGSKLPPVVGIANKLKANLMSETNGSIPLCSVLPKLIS
Put plainly: Inhibition of DYRK3 (unknown origin) at 10 uM incubated for 30 mins in presence of [gamma-33P]ATP by multidrop micro reagent based assay relative to control.

The target of experiment [4] is Ribosomal protein S6 kinase beta-1 (Homo sapiens) (UniProt P23443). Description: Residual activity of S6K1 (unknown origin) at 10 uM incubated for 30 mins in presence of [gamma-33P]ATP by multidrop micro reagent based assay relative to control.
Experiment [5] addresses MAP kinase-interacting serine/threonine-protein kinase 1 (Homo sapiens) (UniProt Q9BUB5). Description: Inhibition of MNK1 (unknown origin) at 10 uM incubated for 30 mins in presence of [gamma-33P]ATP by multidrop micro reagent based assay relative to control. The procedure, abridged: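 Single-concentration screen across a panel of 85 protein kinases. Activity is expressed as a percentage of control incubations run without inhibitor.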

In experiment [6] the target is Protein kinase C alpha type (Homo sapiens) (UniProt P17252). Put plainly: Inhibition of PKCalpha (unknown origin) at 10 uM incubated for 30 mins in presence of [gamma-33P]ATP by multidrop micro reagent based assay relative to control; values are per cent of control.
The target in experiment [7] is Serine/threonine-protein kinase 26 (Homo sapiens) (UniProt Q9P289). Put plainly: Inhibition of MST4 (unknown origin) at 1 uM incubated for 30 mins in presence of [gamma-33P]ATP by multidrop micro reagent based assay relative to control.
Experiment [8] concerns the target Tyrosine-protein kinase BTK (Homo sapiens) (UniProt Q06187). Put plainly: Inhibition of BTK (unknown origin) at 10 uM incubated for 30 mins in presence of [gamma-33P]ATP by multidrop micro reagent based assay relative to control; values are per cent of control.
The target in experiment [9] is T2, Mitogen-activated protein kinase 15 (Homo sapiens) (UniProt Q8TD08).
T2 sequence (whole entry): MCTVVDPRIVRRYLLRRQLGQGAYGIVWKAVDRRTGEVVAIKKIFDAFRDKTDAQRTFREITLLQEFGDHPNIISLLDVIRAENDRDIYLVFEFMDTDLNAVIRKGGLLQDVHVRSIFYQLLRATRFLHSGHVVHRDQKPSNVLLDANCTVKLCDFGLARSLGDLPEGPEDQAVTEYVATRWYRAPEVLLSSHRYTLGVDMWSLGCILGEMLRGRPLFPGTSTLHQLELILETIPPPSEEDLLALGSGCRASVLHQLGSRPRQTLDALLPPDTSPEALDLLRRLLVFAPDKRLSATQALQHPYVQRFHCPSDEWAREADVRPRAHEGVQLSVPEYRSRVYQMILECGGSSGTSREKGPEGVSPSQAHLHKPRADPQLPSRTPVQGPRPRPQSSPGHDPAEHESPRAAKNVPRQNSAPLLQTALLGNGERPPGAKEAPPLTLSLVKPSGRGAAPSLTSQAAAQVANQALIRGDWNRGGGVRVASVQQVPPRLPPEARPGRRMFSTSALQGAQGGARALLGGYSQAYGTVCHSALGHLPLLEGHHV
Put plainly: Inhibition of ERK8 (unknown origin) at 10 uM incubated for 30 mins in presence of [gamma-33P]ATP by multidrop micro reagent based assay relative to control.

Sequence of Ribosomal protein S6 kinase beta-1 (Homo sapiens) (P23443 whole entry, looked up): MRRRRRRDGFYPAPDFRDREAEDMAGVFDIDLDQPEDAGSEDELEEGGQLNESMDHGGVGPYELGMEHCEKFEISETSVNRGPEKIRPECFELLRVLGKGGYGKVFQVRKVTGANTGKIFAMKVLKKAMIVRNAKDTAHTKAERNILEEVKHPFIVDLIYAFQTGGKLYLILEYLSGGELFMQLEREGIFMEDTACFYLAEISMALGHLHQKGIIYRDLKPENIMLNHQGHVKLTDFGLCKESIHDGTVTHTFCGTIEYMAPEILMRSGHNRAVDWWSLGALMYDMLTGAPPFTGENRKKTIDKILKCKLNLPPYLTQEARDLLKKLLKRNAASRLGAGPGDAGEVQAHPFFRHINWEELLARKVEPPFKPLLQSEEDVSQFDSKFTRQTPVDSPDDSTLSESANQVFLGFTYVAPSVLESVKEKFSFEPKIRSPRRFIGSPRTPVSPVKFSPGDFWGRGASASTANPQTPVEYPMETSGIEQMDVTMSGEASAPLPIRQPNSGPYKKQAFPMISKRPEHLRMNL
Sequence of Serine/threonine-protein kinase 26 (Homo sapiens) (Q9P289 2-416 limits assumed): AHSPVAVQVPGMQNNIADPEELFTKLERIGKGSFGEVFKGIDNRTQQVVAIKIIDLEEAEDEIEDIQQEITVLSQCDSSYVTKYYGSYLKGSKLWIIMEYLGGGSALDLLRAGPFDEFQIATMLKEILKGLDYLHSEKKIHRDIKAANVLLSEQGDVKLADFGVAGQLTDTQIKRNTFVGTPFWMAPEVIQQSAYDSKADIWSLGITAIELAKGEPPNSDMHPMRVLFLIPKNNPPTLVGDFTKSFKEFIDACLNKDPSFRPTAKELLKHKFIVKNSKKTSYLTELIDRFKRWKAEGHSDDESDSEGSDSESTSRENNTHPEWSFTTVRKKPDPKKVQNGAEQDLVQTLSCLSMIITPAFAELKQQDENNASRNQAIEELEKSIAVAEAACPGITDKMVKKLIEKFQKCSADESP
Sequence of MAP kinase-interacting serine/threonine-protein kinase 1 (Homo sapiens) (Q9BUB5 whole entry, looked up): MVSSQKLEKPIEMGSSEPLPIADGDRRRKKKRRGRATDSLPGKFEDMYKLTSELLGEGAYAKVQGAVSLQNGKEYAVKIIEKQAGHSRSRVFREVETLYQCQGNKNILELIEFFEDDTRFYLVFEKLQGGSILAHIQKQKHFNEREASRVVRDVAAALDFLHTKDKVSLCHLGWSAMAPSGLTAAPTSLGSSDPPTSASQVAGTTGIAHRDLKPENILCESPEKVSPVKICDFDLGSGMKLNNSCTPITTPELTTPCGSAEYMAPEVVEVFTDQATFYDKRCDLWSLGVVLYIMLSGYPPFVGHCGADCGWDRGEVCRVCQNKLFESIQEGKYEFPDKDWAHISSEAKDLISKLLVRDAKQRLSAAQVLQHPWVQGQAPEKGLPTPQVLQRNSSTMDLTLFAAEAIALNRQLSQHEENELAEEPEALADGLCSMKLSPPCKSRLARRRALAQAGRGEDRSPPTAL
Sequence of Tyrosine-protein kinase BTK (Homo sapiens) (Q06187 whole entry): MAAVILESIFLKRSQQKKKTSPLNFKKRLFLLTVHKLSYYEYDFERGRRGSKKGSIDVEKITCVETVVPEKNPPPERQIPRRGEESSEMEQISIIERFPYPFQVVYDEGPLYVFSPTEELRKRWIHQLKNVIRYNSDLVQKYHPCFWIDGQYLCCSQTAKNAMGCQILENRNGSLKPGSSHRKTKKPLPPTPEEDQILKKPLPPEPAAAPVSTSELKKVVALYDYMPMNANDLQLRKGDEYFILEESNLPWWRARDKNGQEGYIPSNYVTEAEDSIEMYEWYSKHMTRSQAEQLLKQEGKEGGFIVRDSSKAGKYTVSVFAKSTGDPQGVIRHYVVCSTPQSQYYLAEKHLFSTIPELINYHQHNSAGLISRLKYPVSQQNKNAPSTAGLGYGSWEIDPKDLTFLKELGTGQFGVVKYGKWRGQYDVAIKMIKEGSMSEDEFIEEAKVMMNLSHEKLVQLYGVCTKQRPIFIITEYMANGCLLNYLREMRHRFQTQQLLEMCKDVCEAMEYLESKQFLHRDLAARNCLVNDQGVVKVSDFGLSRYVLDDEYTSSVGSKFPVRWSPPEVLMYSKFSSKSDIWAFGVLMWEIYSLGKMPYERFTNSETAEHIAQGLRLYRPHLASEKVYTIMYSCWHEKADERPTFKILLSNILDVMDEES
Sequence of RAC-beta serine/threonine-protein kinase (Homo sapiens) (P31751 whole entry): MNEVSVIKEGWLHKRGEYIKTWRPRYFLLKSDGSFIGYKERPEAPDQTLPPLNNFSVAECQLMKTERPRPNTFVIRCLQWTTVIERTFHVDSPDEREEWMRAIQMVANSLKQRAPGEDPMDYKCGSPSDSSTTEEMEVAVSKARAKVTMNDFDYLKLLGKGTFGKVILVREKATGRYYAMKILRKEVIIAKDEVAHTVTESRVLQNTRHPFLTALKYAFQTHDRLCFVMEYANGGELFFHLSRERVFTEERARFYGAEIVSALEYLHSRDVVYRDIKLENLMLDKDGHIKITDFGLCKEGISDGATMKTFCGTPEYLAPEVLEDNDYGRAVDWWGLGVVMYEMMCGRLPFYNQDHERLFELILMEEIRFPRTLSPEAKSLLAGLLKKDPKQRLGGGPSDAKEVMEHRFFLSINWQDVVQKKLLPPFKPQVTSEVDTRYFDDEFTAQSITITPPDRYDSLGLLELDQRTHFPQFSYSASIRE
Sequence of Mitogen-activated protein kinase 9 (Homo sapiens) (P45984 whole entry, looked up): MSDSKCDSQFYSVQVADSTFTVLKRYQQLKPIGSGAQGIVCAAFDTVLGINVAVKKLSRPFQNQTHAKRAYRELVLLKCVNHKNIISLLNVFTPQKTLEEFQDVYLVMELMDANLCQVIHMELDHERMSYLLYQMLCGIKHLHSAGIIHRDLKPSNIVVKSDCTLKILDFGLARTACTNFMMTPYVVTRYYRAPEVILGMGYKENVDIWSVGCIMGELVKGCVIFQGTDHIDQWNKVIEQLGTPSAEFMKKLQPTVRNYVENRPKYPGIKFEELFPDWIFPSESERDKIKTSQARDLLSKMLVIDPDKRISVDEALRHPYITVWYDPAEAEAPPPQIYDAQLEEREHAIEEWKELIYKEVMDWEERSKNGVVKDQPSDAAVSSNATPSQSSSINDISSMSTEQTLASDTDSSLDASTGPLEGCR

Turning to `C[C@@H](N)[C@H]1CC[C@H](C(=O)Nc2ccncc2)CC1`, the residual activity in experiment [1] is 96%; in [2], 105%; in experiment [4] it was 70%; in experiment [6], 52%. Further, the inhibition in [3] was 100%; in experiment [5], 20%.
`CC1=C(C(=O)Nc2cc3cn[nH]c3cc2F)C(c2ccc(C(F)(F)F)cc2)CC(=O)N1` (centres undefined): in experiment [7], the residual activity amounted to 70%.
Take `O=S(=O)(c1cccc2cnccc12)N1CCCNCC1` [FASUDIL]: the residual activity in [8] was 112%. Besides, the inhibition in experiment [9] was 68%.

In general, inhibition refers to the relative decrease from the control value, in per cent.
